What was measured:
Protein O-GlcNAcase [1] = target: T1, Protein O-GlcNAcase (Homo sapiens, UniProt O60502); experiment: Inhibition of OGA (unknown origin) using pNP-O-GlcNAc as substrate assessed as inhibition constant incubated for 30 mins
T1 sequence (O60502 whole entry): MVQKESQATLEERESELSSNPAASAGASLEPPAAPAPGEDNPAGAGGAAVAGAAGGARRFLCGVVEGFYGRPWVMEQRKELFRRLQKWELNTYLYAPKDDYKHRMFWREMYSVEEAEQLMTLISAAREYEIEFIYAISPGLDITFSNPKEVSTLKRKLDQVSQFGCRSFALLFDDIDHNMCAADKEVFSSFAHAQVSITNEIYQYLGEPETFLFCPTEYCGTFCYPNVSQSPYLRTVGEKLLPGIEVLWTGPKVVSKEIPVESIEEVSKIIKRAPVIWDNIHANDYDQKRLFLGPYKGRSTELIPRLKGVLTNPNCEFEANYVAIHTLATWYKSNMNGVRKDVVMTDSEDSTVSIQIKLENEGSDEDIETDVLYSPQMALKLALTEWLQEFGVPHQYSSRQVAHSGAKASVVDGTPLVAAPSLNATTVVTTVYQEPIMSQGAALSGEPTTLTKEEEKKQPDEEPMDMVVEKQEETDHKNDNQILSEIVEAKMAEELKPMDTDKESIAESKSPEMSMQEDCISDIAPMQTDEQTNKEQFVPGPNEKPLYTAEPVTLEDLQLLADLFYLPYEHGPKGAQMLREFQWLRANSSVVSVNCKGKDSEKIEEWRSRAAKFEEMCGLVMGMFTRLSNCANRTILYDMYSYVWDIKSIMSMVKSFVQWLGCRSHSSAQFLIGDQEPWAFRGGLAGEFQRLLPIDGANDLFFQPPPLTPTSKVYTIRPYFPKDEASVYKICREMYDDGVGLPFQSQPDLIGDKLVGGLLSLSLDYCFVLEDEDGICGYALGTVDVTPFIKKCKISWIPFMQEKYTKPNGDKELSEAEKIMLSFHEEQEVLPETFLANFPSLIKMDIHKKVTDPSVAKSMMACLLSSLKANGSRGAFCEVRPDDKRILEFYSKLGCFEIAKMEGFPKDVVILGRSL

HEXA/HEXB [2] = target: T2, HEXA/HEXB (Bos taurus, UniProt Q0V8R6+H7BWW2); experiment: Competitive inhibition of cow HexA/HexB (unknown origin) using pNP-GlcNAc as substrate assessed as inhibition constant by measuring liberation of nitrophenol preincubated with enzyme followed by substrate addition by Dixon plot analysis; assay type: protein
T2 sequence (Q0V8R6 whole entry): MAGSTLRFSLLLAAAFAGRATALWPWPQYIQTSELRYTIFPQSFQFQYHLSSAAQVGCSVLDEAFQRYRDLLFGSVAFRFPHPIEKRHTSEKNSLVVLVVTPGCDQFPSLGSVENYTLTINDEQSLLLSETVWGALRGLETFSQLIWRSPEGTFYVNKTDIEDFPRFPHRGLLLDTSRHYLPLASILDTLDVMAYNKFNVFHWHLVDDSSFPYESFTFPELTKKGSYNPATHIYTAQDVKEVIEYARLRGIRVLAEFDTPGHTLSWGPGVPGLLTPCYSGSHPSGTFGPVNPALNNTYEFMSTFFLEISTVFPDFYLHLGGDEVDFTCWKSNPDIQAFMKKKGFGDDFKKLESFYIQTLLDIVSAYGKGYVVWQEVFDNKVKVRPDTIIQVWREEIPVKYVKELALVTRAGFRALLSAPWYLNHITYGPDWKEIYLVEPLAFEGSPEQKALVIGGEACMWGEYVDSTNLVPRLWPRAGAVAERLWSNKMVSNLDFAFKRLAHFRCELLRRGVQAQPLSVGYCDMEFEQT
T2 sequence (H7BWW2 whole entry): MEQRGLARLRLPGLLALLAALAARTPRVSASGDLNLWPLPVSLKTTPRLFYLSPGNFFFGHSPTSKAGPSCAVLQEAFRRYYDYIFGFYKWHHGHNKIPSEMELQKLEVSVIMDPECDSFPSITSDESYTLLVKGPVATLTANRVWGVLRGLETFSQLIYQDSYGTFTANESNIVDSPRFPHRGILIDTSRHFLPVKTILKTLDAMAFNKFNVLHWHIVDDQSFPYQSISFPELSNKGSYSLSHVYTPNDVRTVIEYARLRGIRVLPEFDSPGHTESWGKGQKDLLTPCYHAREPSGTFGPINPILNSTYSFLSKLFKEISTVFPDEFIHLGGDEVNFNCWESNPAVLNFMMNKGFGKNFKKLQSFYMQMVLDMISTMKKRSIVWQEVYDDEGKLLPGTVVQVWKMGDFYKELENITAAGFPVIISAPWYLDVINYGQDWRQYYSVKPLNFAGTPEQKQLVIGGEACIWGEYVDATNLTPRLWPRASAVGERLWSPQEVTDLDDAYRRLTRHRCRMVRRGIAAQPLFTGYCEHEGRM

Protein O-GlcNAcase [3] = target: T1, Protein O-GlcNAcase; experiment: Competitive inhibition of N-terminal His-tagged human OGA using pNP-GlcNAc as chromogenic substrate assessed as inhibition constant by measuring liberation of nitrophenol preincubated with enzyme followed by substrate addition by Dixon plot analysis
In short: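 His6-tagged full-length human OGA (Rosetta(DE3), Co2+ IMAC), 33 nM. Pre-incubated with inhibitor at 37 °C in 50 mM potassium phosphate, pH 7.5, 1 ml. Started by adding pNP-GlcNAc at three concentrations. Release of p-nitrophenol followed continuously at 400 nm. Initial rates in triplicate; Ki by linear regression of Dixon plots; modality checked by Cornish-Bowden plots.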

Protein O-GlcNAcase [4] = target: T1, Protein O-GlcNAcase; experiment: Competitive inhibition of N-terminal His-tagged human OGA using 4-Mu-GlcNAc as substrate assessed as inhibition constant by measuring liberation of […] preincubated with enzyme followed by substrate addition by Cornish-Bowden method
In short: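 Full-length long isoform of human OGA with an N-terminal His6 tag, expressed in E. coli Rosetta(DE3) and purified on Co2+ IMAC. 3 nM enzyme was pre-incubated at 37 °C with inhibitor (0–100 nM) in 50 mM potassium phosphate, pH 7.5. Reaction was started with 4-MU-GlcNAc at three levels. Fluorescence (ex 360, em 450) was read every 10 s for 10 min. Triplicates; Ki from Dixon plot; mode by Cornish-Bowden.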

HEXA/HEXB [5] = target: T2, HEXA/HEXB; experiment: Inhibition of HexA/HexB (unknown origin); assay type: protein assay, Homo sapiens

Row | SMILES | Ki (Protein O-GlcNAcase [1]) [nM] | Ki (HEXA/HEXB [2]) [nM] | Ki (Protein O-GlcNAcase [3]) [nM] | Ki (Protein O-GlcNAcase [4]) [nM] | Ki (HEXA/HEXB [5]) [nM]
1 | CC(=O)N[C@H]1/C(=N/O)O[C@H](CO)[C@@H](O)[C@@H]1O | 1600 | – | – | – | –
2 | COc1ccc(NC(=O)N/N=C2\O[C@H](CO)[C@@H](O)[C@H](O)[C@H]2NC(C)=O)cc1 | – | 413 | 270 | – | –
3 | CC(=O)N[C@H]1/C(=N/NC(=O)Nc2ccc3ccccc3c2)O[C@H](CO)[C@@H](O)[C@@H]1O | – | 47 | – | 36 | –
4 | CC(=O)N[C@H]1/C(=N/NC(=O)Nc2ccccc2)O[C@H](CO)[C@@H](O)[C@@H]1O | – | 205 | 190 | – | 130
5 | CC(=O)N[C@H]1/C(=N/NC(=O)Nc2cccc3ccccc23)O[C@H](CO)[C@@H](O)[C@@H]1O | – | 154 | 506 | – | –
6 | CC(=O)N[C@H]1/C(=N/NC(=O)Nc2ccc(C(F)(F)F)cc2)O[C@H](CO)[C@@H](O)[C@@H]1O | – | 125 | 167 | – | –

Now from value to compound:

Row | Ki (Protein O-GlcNAcase [1]) [nM] | Ki (HEXA/HEXB [2]) [nM] | Ki (Protein O-GlcNAcase [3]) [nM] | Ki (Protein O-GlcNAcase [4]) [nM] | Ki (HEXA/HEXB [5]) [nM] | SMILES
7 | – | 30000 | 27000 | – | – | CC(=O)N[C@H]1/C(=N/NC(=S)Nc2ccccc2)O[C@H](CO)[C@@H](O)[C@@H]1O
8 | – | 170 | – | 83 | – | CC(=O)N[C@H]1/C(=N/NC(=O)Nc2ccc(Cl)cc2)O[C@H](CO)[C@@H](O)[C@@H]1O
9 | – | 332 | 155 | – | – | CC(=O)N[C@H]1/C(=N/NC(=O)Nc2ccc(C)cc2)O[C@H](CO)[C@@H](O)[C@@H]1O

— ChEMBL document CHEMBL4840309, “Nanomolar inhibition of human OGA by 2-acetamido-2-deoxy-d-glucono-1,5-lactone semicarbazone derivatives” (Eur J Med Chem, 2021)
